Assay results taken from ChEMBL document CHEMBL4373708 (J Med Chem, 2019).

Experiments:
Chloride anion exchanger = target: T1, Chloride anion exchanger (Mus musculus, UniProt Q9WVC8); test: Inhibition of mouse slc26a3 expressed in FRT cells co-expressing EYFP-H148Q/I152L/F46L assessed as reduction in protein-mediated chloride/iodide exchange preincubated for 10 mins followed by NaI-substituted PBS addition and measured by YFP-based fluorescence assay; assay type: cell-based
T1 sequence (Q9WVC8 whole entry): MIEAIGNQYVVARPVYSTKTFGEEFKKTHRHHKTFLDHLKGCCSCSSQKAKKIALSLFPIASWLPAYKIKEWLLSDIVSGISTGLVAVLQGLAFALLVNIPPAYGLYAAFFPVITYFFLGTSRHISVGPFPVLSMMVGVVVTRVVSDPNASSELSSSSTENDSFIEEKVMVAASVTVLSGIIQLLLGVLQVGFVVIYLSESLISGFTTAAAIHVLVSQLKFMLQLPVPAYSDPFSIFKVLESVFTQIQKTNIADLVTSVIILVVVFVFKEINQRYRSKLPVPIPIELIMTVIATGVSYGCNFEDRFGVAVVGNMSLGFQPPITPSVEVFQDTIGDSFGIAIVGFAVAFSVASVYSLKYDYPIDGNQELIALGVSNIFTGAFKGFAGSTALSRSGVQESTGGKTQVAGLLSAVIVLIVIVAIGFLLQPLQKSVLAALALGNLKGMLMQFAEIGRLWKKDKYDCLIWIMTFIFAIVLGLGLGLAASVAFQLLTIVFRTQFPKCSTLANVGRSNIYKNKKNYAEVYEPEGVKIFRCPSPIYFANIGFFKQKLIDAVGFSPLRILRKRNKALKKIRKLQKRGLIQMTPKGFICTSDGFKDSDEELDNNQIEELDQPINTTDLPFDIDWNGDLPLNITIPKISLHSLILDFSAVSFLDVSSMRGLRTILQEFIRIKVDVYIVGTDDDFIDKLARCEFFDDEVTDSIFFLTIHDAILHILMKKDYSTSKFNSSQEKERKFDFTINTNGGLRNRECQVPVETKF
Summary of the method: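 Chloride/iodide exchange was assayed in FRT cells co-expressing murine slc26a3 and EYFP-H148Q/I152L/F46L. Cells in PBS received iodide-substituted PBS (NaCl replaced by 140 mM NaI), and the fluorescence quenching rate was measured. Concentration–inhibition data were fitted to a single-site model for IC50. Data are representative of 3 replicates.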

[1] = AUC in mouse at 5 mg/kg, ip by LC-MS analysis; assay type: ADME, organism-based; conditions: in vivo
Summary of the method: (§1)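 Single intraperitoneal or oral dose in mice at 5 mg/kg (vehicle: saline with 5% DMSO and 10% Kolliphor HS 15) or 10 mg/kg (vehicle: PBS with 5% DMSO and 20% (2-hydroxypropyl)-β-cyclodextrin). Blood taken by retroorbital puncture at set times, serum separated by centrifugation at 4000 g for 20 min at 24 °C, compound quantified by LC/MS.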

[2] = AUC in mouse at 5 mg/kg, po by LC-MS analysis; assay type: ADME, organism-based; conditions: in vivo; summary of the method: as §1
[3] = Tmax in mouse at 5 mg/kg, po by LC-MS analysis; assay type: ADME, organism-based; conditions: in vivo; summary of the method: as §1
[4] = Tmax in mouse at 5 mg/kg, ip by LC-MS analysis; assay type: ADME, organism-based; conditions: in vivo; summary of the method: as §1
[5] = Cmax in mouse at 5 mg/kg, po by LC-MS analysis; assay type: ADME, organism-based; parameters: dose 5 mg/kg, route oral; conditions: in vivo; summary of the method: as §1
[6] = Cmax in mouse at 5 mg/kg, ip by LC-MS analysis; assay type: ADME, organism-based; parameters: dose 5 mg/kg, route intraperitoneal; conditions: in vivo; summary of the method: as §1
[7] = Time at which serum concentration stays above in vitro IC50 for inhibition of mouse slc26a3 expressed in FRT cells in mouse at 5 mg/kg, po or ip by LC-MS analysis; assay type: organism-based; conditions: in vivo; summary of the method: as §1

SMILES	IC50 (Chloride anion exchanger) [µM]	other results
Cc1c(CC(=O)O)c(=O)oc2c(C)c(OCc3cccnc3)ccc12	> 5	
COCCOc1ccc2c(C)c(CC(=O)O)c(=O)oc2c1C	> 5	
Cc1c(OCc2cccc(Br)c2)ccc2cc(C(=O)O)c(=O)oc12	> 5	
CCCCCOc1ccc2c(C)c(CC(=O)O)c(=O)oc2c1C	1	
Cc1c(CC(=O)O)c(=O)oc2c(C)c(OCc3ccncc3)ccc12	> 5	
C=CCOc1ccc2c(C)c(CC(=O)O)c(=O)oc2c1C	> 5	
Cc1c(CC(=O)O)c(=O)oc2c(C)c(OCc3cccc(Br)c3)ccc12		AUC [1]: 231 µM·h; AUC [2]: 124 µM·h; Tmax [3]: 5.8 h; Tmax [4]: 1.5 h; Cmax [5]: 9.4 µM; Cmax [6]: 24.3 µM; Time [7]: >= 24 hr
Cc1c(CC(=O)O)c(=O)oc2c(C)c(OCc3cccc(C(F)(F)F)n3)ccc12	> 5	
Cc1c(CC(=O)O)c(=O)oc2c(C)c(OCc3ccc(Br)cc3)ccc12	> 5	
CCCOc1ccc2c(C)c(CC(=O)O)c(=O)oc2c1C	> 5	
Cc1c(CC(=O)O)c(=O)oc2c(C)c(OCc3ccc(Cl)cc3)ccc12	> 5	
Cc1c(CC(=O)O)c(=O)oc2c(C)c(OCc3cc(F)cc(C(F)(F)F)c3)ccc12	0.06	
Cc1c(CC(=O)O)c(=O)oc2c(C)c(OCc3cccc(F)c3)ccc12	0.9	
CCCCOc1ccc2c(C)c(CC(=O)O)c(=O)oc2c1C	1.5	
Cc1c(CCC(=O)O)c(=O)oc2c(C)c(OCc3cccc(I)c3)ccc12	> 5	
Cc1c(OCc2cccc(Br)c2)ccc2cc(C(N)=O)c(=O)oc12	> 5	
Cc1c(CC(=O)O)c(=O)oc2c(C)c(OCCC(=O)O)ccc12	> 5	

SMILES	IC50 (Chloride anion exchanger) [µM]	other results
Cc1c(CC(=O)O)c(=O)oc2c(C)c(OCCn3cccc3)ccc12	> 5	
Cc1c(CC(=O)O)c(=O)oc2c(C)c(OCc3cccc(Cl)c3)ccc12	1	
Cc1c(OCc2cccc(I)c2)ccc2cc(C(=O)O)c(=O)oc12	> 5	
Cc1c(CC(=O)O)c(=O)oc2c(C)c(OCc3ccccc3Br)ccc12	10	
Cc1cc(C)cc(COc2ccc3c(C)c(CC(=O)O)c(=O)oc3c2C)c1	15	
Cc1c(CC(N)=O)c(=O)oc2c(C)c(OCc3cccc(Br)c3)ccc12	3.3	
Cc1c(CC(=O)O)c(=O)oc2c(C)c(OCc3ccccc3Cl)ccc12	18	
Cc1c(CC(=O)O)c(=O)oc2c(C)c(OCc3cccc(CO)n3)ccc12	> 5	
Cc1c(CC(=O)O)c(=O)oc2c(C)c(OCc3ccccn3)ccc12	> 5	
Cc1cccc(COc2ccc3c(C)c(CC(=O)O)c(=O)oc3c2C)c1	0.5	
Cc1c(CC(=O)O)c(=O)oc2c(C)c(OS(=O)(=O)c3cccc(Cl)c3)ccc12	> 5	
Cc1c(CC(=O)O)c(=O)oc2c(C)c(OCCc3cccc(C(F)(F)F)c3)ccc12	> 5	
Cc1c(CC(=O)O)c(=O)oc2c(C)c(OCc3ccc(I)cc3)ccc12	> 5	
Cc1c(CC(=O)O)c(=O)oc2c(C)c(OCc3cc(C(F)(F)F)cc(C(F)(F)F)c3)ccc12	0.3	
Cc1c(CCC(=O)O)c(=O)oc2c(C)c(OCc3cccc(Br)c3)ccc12	> 5	
Cc1c(OCc2cccc(Br)c2)ccc2cc(C(=O)NO)c(=O)oc12	0.45	
Cc1cccc(S(=O)(=O)Oc2ccc3c(C)c(CC(=O)O)c(=O)oc3c2C)c1	> 5	
